Published values from different studies.
Lines come from different studies, so protocols differ.
Medium: plasma

Cn1cnc(Cn2c(=O)[nH]/c(=N\c3cc4cn(C)nc4cc3Cl)n(Cc3cc(F)c(F)cc3F)c2=O)n1
AUC(0-t) (male Sprague-Dawley rat; oral, 25 mg/kg): 515000 ng·h/mL

CCC[C@@](N)(CO)CCc1ccc(OCCCCCC(C)C)cc1
AUC(0-t) (rat; oral, 10 mg/kg): 1.44 µM·h

CC(C)(C)[C@H](NC(=O)[C@H](CCONC(=N)N)NC(=O)Cc1ccc(CNC(=N)N)cc1)C(=O)N[C@@H](CCONC(=N)N)C(=O)NCc1ccc(C(=N)N)cc1
AUC(0-t) (male Sprague-Dawley rat; intraperitoneal, 2.5 mg/kg): 9350 ng·h/mL

CCCCCn1nc(C(=O)Nc2cccc3ccccc23)c2ccccc21
AUC(0-t) (male Long-Evans rat; intraperitoneal, 3 mg/kg): 304 ng·h/mL

N=c1c2c(-c3ccccc3)c(-c3ccccc3)n(Cc3ccccc3)c2ncn1[C@H]1CC[C@H](O)CC1
AUC(0-inf) (male Sprague-Dawley rat; intravenous, 2 mg/kg, single dose): 1700 ng·h/mL

[2H]C([2H])(c1cc(F)c(F)cc1F)n1c(=O)n(Cc2ncn(C)n2)c(=O)[nH]/c1=N\c1cc2cn(C)nc2cc1Cl
AUC(0-t) (male Sprague-Dawley rat; oral, 25 mg/kg): 451000 ng·h/mL

CN(C)C(=O)Oc1cc(OC(=O)N(C)C)cc(-c2cc3ccc(O)cc3o2)c1
AUC(0-t) (male rat; oral, 5 mg/kg): 17.7 ng·h/mL

COC(=O)C(NC(=O)c1cn(CCCCCF)c2ccccc12)C(C)(C)C (stereo not drawn)
AUC(0-t) (male Sprague-Dawley rat; subcutaneous, 100 µg/kg): 17 ng·h/mL

[2H]C([2H])([2H])n1cc2cc(Nc3nc(=O)n(Cc4ncn(C)n4)c(=O)n3Cc3cc(F)c(F)cc3F)c(Cl)cc2n1
AUC(0-t) (male Sprague-Dawley rat; intravenous, 5 mg/kg): 89900 ng·h/mL

Cl.Cl.O=C(CCN1CCCCC1)c1ccc(-c2ccc(C(=O)CCN3CCCCC3)cc2)cc1
AUC(0-t) (Sprague-Dawley rat; intravenous, 5 mg/kg): 251 ng·h/mL

CCCCCn1cc(C(=O)Nc2cccc3ccccc23)c2ccccc21
AUC(0-t) (male Long-Evans rat; intraperitoneal, 3 mg/kg): 4240 ng·h/mL

O=C([O-])C(=O)[O-].[NH-][C@@H]1CCCC[C@H]1[NH-].[Pt+4] (relative stereo)
AUC(0-t) (rat; oral, 10 mg/kg): 111 ng·h/mL
